Calls of active or inactive are those of the source. The calls are words filed in the database; no cut-off is given here.
Assays:
Mus musculus [1] = species: Mus musculus; experiment: Binding affinity to amyloid beta in APP/PS1 transgenic C57 mouse brain at 1 uM after 10 mins by fluorescence assay; type: tissue-based
How it was run: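 Paraffin-embedded brain sections (10 μm) from APP/PS1 C57 transgenic mouse, deparaffinized through xylene and graded ethanol, then PBS (0.2 M, pH 7.4) 30 min. Sections incubated 10 min with compound (1 μM in 20% ethanol), washed with 50% ethanol and PBS. Confocal fluorescence read at excitation 405 nm, 505 nm long-pass. Plaques confirmed with thioflavin-S (1 μM) on adjacent sections.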

[2] = Displacement of [125I]-TZDM from amyloid beta 1 to 42 after 2 hrs by gamma counting
How it was run: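 Aβ1-42 aggregated at 0.25 mg/mL in pH 7.4 buffer (10 mM sodium phosphate, 1 mM EDTA), 37 °C for 42 h with shaking. Fibrils (28 nM final) mixed with [125I]TZDM and inhibitor (10^-5 to 10^-10 M in EtOH) in PBS (0.2 M, pH 7.4). Incubated 2 h at 37 °C; nonspecific binding taken with 100 nM TZDM. Bound and free separated by vacuum filtration through glass fibre filters, washed with cold PBS containing 10% ethanol, then counted; Ki reported.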

Mus musculus [3] = species: Mus musculus; experiment: Binding affinity to amyloid beta in APP/PS1 transgenic C57 mouse brain cortex at 5 uCi/100 uL after 30 mins by autoradiography; type: tissue-based; conditions: tested as the 125I-labelled form
How it was run: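 Deparaffinized transgenic mouse brain sections incubated 30 min at room temperature with [125I]-labelled tracer (5 μCi/100 μL). Washed with saturated Li2CO3 in 40% EtOH for 3 min, then 40% EtOH for 3 min, then rinsed 30 s in water. Plaques checked afterwards by thioflavin-S (1 μM) fluorescence staining of the same sections.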

SMILES | Activity (Mus musculus [1]) | Ki [2] [nM] | inhibition [2] | Activity (Mus musculus [3])
O=[N+]([O-])c1ccc(/C=C/c2ccc(-c3ccc(Br)s3)s2)cc1 | Active | 0.1 | Dose-dependent effect | 
Clc1ccc(/C=C/c2ccc(-c3ccc(I)s3)s2)cc1 |  | 1.1 | Dose-dependent effect | 
Brc1ccc(/C=C/c2ccc(-c3ccc(Br)s3)s2)cc1 |  | 0.22 | Dose-dependent effect | 
COc1ccc(/C=C/c2ccc(-c3ccc(I)s3)s2)cc1 |  | 0.3 | Dose-dependent effect | Active
O=[N+]([O-])c1ccc(/C=C/c2ccc(-c3cccs3)s2)cc1 |  | 0.56 | Dose-dependent effect | 
COc1ccc(/C=C/c2ccc(-c3ccc(Br)s3)s2)cc1 |  | 0.72 | Dose-dependent effect | 
Ic1ccc(/C=C/c2ccc(-c3ccc(I)s3)s2)cc1 |  | 0.63 | Dose-dependent effect | 
COc1ccc(/C=C/c2ccc(-c3cccs3)s2)cc1 |  | 1.48 | Dose-dependent effect | 
Brc1ccc(/C=C/c2ccc(-c3cccs3)s2)cc1 |  | 0.99 | Dose-dependent effect | 
Oc1ccc(/C=C/c2ccc(-c3ccc(Br)s3)s2)cc1 |  | 3.6 | Dose-dependent effect | 
Cc1ccc(/C=C/c2ccc(-c3ccc(Br)s3)s2)cc1 |  | 0.45 | Dose-dependent effect | 

The remaining compounds from weak to strong by Ki [2], led by results:

Activity (Mus musculus [1]) | Ki [2] [nM] | inhibition [2] | Activity (Mus musculus [3]) | SMILES
 | 4.78 | Dose-dependent effect |  | C(=C\c1ccc(-c2cccs2)s1)/c1ccccc1
 | 4.06 | Dose-dependent effect |  | Fc1ccc(/C=C/c2ccc(-c3cccs3)s2)cc1
 | 0.92 | Dose-dependent effect | Active | Ic1ccc(/C=C/c2ccc(-c3cccs3)s2)cc1
Active | 0.73 | Dose-dependent effect |  | CN(C)c1ccc(/C=C/c2ccc(-c3cccs3)s2)cc1
Active | 0.73 | Dose-dependent effect |  | CC(C)(C)c1ccc(/C=C/c2ccc(-c3cccs3)s2)cc1

From ChEMBL document CHEMBL1795269, “Novel (E)-5-styryl-2,2'-bithiophene derivatives as ligands for β-amyloid plaques” (Eur J Med Chem, 2011)
